Data on five compounds can be found in ChEMBL document CHEMBL1123938, “Synthesis and biological studies of iodinated (127/125I) derivatives of rhodamine 123” (1987).

Several values for one entry are separate records, joined by “and”; a condition that tells them apart may be missing. Equal entries are not always repeated.

The species entered for one assay is Cricetulus griseus. In words: Extra cellular concentration of radiolabeled compound was determined in chinese hamster V79 lung fibroblasts. The assay is classed as functional. An outline of the steps: (§1)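 V79 Chinese hamster lung fibroblasts or human PC3 prostate adenocarcinoma cells, grown at 37 °C in MEM with 15% fetal calf serum. Log-phase cells were trypsinized and suspended at 2 × 10⁵/mL in calcium-free MEM, then preincubated 4 h at 37 °C on a roller. Carrier-free ¹²⁵I-labelled dihydrorhodamine derivative was added and incubated 2 h at 37 °C. Cell radioactivity was measured by microfuge; intracellular concentration was derived from Coulter-measured cell volumes.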

The next assay relates to PC-3. The assay is described as follows: Extra cellular concentration of radiolabeled compound was determined in human prostate PC3 adenocarcinoma cells. It is filed as functional, cell-based. Summed up:
as §1

Assay [1] is described as follows: Ratio of pCi/cell cellular uptake to uCi/mL cellular uptake. It is filed as functional.

As for `COC(=O)c1ccccc1C1c2cc(I)c(N)cc2Oc2c1cc(I)c(N)c2I` (stereo unspecified), the Concentration was 1.3 uCi ml-1 in the assay listed under Cricetulus griseus and 1.15 uCi ml-1 in the assay on PC-3. For the same compound, in assay [1], the Ratio was 0.152 and 0.348.
With `COC(=O)c1ccccc1C1c2cc(I)c(N)cc2Oc2c1ccc(N)c2I` (stereo unspecified), the figures for the Concentration in the assay listed under Cricetulus griseus and with PC-3 were 1.64 uCi ml-1 and 1.35 uCi ml-1, respectively.
In the case of `COC(=O)c1ccccc1C1c2ccc(N)cc2Oc2cc(N)c(I)cc21` (stereo unspecified), the Concentration in the assay filed under Cricetulus griseus worked out at 0.956 uCi ml-1; in the assay with PC-3, 0.937 uCi ml-1.
`COC(=O)c1ccccc1C1c2cc(I)c(N)cc2Oc2cc(N)c(I)cc21`: the Concentration in the assay filed under Cricetulus griseus stood at 0.97 uCi ml-1; in the assay with PC-3, 0.883 uCi ml-1.
For `COC(=O)c1ccccc1C1c2ccc(N)cc2Oc2c1ccc(N)c2I` (stereo unspecified), in that order: 1.27 uCi ml-1 and 1.2 uCi ml-1.
